The values below come from publication PMC3263943 (Bioscience Reports, 2011).

The target in one test is human calmodulin (human) (UniProt P0DP23). Kind of test: native gel or EMSA. In general terms: Mobility shift assays separate free from complexed probe on a gel.
The target of another test is human CaM (calmodulin) (Homo sapiens, UniProt P0DP23). Nature of the test: Native gel titration of CaM with peptide. The test is classed as binding. The settings on record: presence of calcium ions; from Kd,app by native gel densitometry. The procedure, abridged: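 Bacterially expressed CaM (E. coli Rosetta (DE3), calcium-dependent phenyl-Sepharose purification) held at 35 μM, calcium present, with synthetic IQ-motif peptide at 18–350 μM; incubated 1 h at 22°C. Native 15% polyacrylamide gel in Tris/glycine pH 8.8, Coomassie-stained. Fraction bound = complex band/(complex + free CaM), background-corrected densitometry. Means of three independent experiments fitted to hyperbolic binding equation; Kd,app ± S.E.M. from fit.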

Consider “3IQ2, peptide of the second IQ-motif of human IQGAP3”, for which the Kd (in general, the free concentration of one partner at which half of the binding sites on the other are occupied at equilibrium, for simple one-to-one binding) with human calmodulin (human) turned out to be 27 µM. In the test with human calmodulin (human), “3IQ3, peptide of the third IQ-motif of human IQGAP3” registered a Kd of 76 µM. Substance “3IQ4, peptide of the fourth IQ-motif of human IQGAP3” came in with an equilibrium dissociation constant (Kd) with human calmodulin (human) of 65 µM. Take Ac-KNVNSIVKIQAFFRARKAQDDYR-NH2 [3IQ4]: the “Ranking of affinity for CaM” value on human CaM (calmodulin) is recorded as “followed by 3IQ4”.
